≈ marks a conversion by molar mass, not a printed value. Calls of active or inactive are those of the source. The rule behind the calls is not given here.
Experiments:
[1] = molecular target: T1, Fibroblast growth factor receptor 1 (Homo sapiens, UniProt P11362); assay: Inhibition of FGFR1 (unknown origin) using poly (Glu, Tyr)4:1 as substrate by ELISA
Target sequence in this assay (P11362 whole entry): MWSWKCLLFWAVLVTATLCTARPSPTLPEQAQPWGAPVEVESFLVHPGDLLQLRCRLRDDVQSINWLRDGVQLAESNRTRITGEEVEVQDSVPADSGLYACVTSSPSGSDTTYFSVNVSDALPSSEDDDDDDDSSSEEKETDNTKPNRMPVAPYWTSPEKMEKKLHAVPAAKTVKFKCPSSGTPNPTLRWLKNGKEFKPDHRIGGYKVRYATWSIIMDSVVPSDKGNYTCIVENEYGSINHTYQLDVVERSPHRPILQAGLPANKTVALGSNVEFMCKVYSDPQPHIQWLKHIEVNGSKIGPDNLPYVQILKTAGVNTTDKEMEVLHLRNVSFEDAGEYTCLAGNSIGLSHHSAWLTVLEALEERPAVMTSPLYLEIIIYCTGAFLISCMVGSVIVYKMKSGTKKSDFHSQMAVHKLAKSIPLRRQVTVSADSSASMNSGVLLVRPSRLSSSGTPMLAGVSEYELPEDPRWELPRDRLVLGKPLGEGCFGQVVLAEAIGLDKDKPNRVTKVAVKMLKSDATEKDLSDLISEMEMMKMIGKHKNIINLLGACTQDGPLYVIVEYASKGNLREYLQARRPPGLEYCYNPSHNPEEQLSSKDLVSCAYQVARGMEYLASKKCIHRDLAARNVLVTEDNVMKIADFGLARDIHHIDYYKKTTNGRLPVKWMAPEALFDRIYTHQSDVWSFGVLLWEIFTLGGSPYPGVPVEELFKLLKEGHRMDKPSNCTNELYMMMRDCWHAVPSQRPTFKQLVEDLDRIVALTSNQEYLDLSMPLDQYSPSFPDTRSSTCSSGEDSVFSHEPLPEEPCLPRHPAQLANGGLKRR

[2] = molecular target: Platelet-derived growth factor receptor beta (Homo sapiens, UniProt P09619); assay: Inhibition of PDGFRbeta (unknown origin) using poly (Glu, Tyr)4:1 as substrate by ELISA
[3] = molecular target: Vascular endothelial growth factor receptor 2 (Homo sapiens, UniProt P35968); assay: Inhibition of KDR (unknown origin) using poly (Glu, Tyr)4:1 as substrate by ELISA
[4] = molecular target: Platelet-derived growth factor receptor alpha (Homo sapiens, UniProt P16234); assay: Inhibition of PDGFRalpha (unknown origin) using poly (Glu, Tyr)4:1 as substrate by ELISA
Outline: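 ELISA on wells precoated with 2.5 µg/well poly(Glu,Tyr) 4:1. Reaction buffer was 50 mM HEPES pH 7.4, 20 mM MgCl2, 0.1 mM Na3VO4, 1 mM DTT, with 10 µM ATP; the reaction was started by adding kinase and run 1 h at 37 °C. Phosphotyrosine detected with PY99 and HRP anti-mouse IgG, o-phenylenediamine development, read at 490 nm.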

DNA [5] = assay: Binding affinity to calf thymus DNA assessed as intercalation at 20 uM after 2 hrs by circular dichroism spectrophotometry; assay type: nucleic-acid assay; conditions: Bos taurus
Outline: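 Calf thymus DNA (100 µM) was incubated with compound (20 µM) in Tris-HCl buffer for 2 h at 25 °C. CD spectra were then analysed over 230–300 nm.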

[6] = Solubility of the compound in PBS buffer at PH 7.4 after 24 hrs by UV-Visible spectrophotometry; assay type: physicochemical
[7] = Cytotoxicity against human LO2 cells after 72 hrs by sulforhodamine B assay; assay type: cell-based; conditions: L02, 72 h
Outline: (§1)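 Cells seeded and cultured overnight, then treated with increasing compound concentrations for 72 h. Fixed with 10% TCA, stained with sulforhodamine B, dye dissolved in 10 mM Tris-HCl, read at 515 nm. Inhibition taken relative to untreated control. IC50 by the Logit method; triplicate experiments.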

[8] = Cytotoxicity against human GES-1 cells after 72 hrs by sulforhodamine B assay; assay type: cell-based; conditions: GES1, 72 h; outline: as §1
A549 = assay: Cytotoxicity against human A549 cells after 72 hrs by sulforhodamine B assay; assay type: functional, cell-based; conditions: A549, 72 h; outline: as §1
HL-60 = assay: Cytotoxicity against human HL60 cells after 72 hrs by MTT assay; assay type: functional, cell-based; conditions: HL-60, 72 h
Outline: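 HL60 cells were treated with increasing compound concentrations for 72 h. MTT was then added for 4 h. Cells were lysed overnight at 37 °C in 10% SDS–5% isobutanol–12 mM HCl and read at 570 nm. Inhibition taken relative to control. IC50 by the Logit method; triplicate experiments.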

MDA-MB-231 = assay: Cytotoxicity against human MDA-MB-231 cells after 72 hrs by sulforhodamine B assay; assay type: functional, cell-based; conditions: MDA-MB-231, 72 h; outline: as §1
[9] = molecular target: DNA topoisomerase 2-alpha (Homo sapiens) (UniProt P11388); assay: Inhibition of human topoisomerase 2 alpha-mediated decatenation of kinetoplast DNA at 100 uM after 30 mins by agarose gel electrophoresis in presence of ATP relative to control
Outline: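 ATP-dependent decatenation of 0.1 µg kinetoplast DNA by 1 unit of human topo IIα. Incubated 30 min at 37 °C in 50 mM Tris-HCl pH 8.0, 150 mM NaCl, 10 mM MgCl2, 2 mM ATP, 0.5 mM DTT. Gel images quantified by densitometry.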

[10] = molecular target: T1, Fibroblast growth factor receptor 1; assay: Inhibition of FGFR1 in human HMEC1 cells assessed as reduction of bFGF-induced Erk1/2 phosphorylation at Thr 202/204 at 1.25 to 2.5 uM incubated for 10 hrs prior to bFGF challenge measured after 10 mins by Western blotting analysis; assay type: cell-based
Outline: (§2)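 HMEC-1 cells were plated at 3 × 10⁵ cells/well and serum-starved 24 h. Cells were exposed to compound (10 h per the results text; methods state 12 h), then stimulated with 50 ng/mL bFGF for 10 min at 37 °C. Whole-cell lysates were run on 10% SDS-PAGE and blotted with antibodies to phospho-FGFR1, phospho-Erk and phospho-AKT, with GAPDH as loading control.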
Target sequence in this assay (P11362 22-822 limits assumed): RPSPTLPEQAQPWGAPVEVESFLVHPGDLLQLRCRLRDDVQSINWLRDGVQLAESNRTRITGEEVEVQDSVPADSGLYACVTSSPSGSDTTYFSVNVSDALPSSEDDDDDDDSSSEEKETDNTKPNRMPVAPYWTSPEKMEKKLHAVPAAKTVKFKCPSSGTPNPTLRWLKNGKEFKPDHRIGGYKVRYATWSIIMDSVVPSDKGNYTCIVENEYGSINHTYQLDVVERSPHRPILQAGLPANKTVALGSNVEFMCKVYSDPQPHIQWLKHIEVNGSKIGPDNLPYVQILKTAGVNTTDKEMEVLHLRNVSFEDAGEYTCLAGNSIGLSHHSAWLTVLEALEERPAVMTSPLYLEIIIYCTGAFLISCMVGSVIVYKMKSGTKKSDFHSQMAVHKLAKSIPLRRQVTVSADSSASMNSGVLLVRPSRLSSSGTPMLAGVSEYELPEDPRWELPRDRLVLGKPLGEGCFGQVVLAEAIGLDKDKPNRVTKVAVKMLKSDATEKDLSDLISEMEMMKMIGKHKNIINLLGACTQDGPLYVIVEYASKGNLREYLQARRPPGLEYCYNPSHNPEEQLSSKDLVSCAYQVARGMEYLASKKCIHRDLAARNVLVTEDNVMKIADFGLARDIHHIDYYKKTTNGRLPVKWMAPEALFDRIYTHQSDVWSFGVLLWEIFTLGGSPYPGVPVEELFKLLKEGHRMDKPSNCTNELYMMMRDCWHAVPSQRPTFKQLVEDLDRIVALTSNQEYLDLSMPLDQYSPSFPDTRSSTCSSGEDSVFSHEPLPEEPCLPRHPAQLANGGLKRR

[11] = molecular target: T1, Fibroblast growth factor receptor 1; assay: Inhibition of FGFR1 in human HMEC1 cells assessed as reduction of bFGF-induced AKT phosphorylation at Ser 473 at 1.25 to 5 uM incubated for 10 hrs prior to bFGF challenge measured after 10 mins by Western blotting analysis; assay type: cell-based; outline: as §2
Target sequence in this assay (P11362 22-822 limits assumed): as above

[12] = molecular target: T1, Fibroblast growth factor receptor 1; assay: Inhibition of FGFR1 in human HMEC1 cells assessed as reduction of bFGF-induced FGFR1 phosphorylation at Tyr 653/654 at 1.25 to 2.5 uM incubated for 10 hrs prior to bFGF challenge measured after 10 mins by Western blotting analysis; assay type: cell-based; outline: as §2
Target sequence in this assay (P11362 22-822 limits assumed): as above

[13] = molecular target: T1, Fibroblast growth factor receptor 1; assay: Inhibition of FGFR1 in human HMEC1 cells assessed as inhibition of bFGF-induced FGFR1 phosphorylation at Tyr 653/654 incubated for 10 hrs prior to bFGF challenge measured after 10 mins by Western blotting analysis; assay type: cell-based; outline: as §2
Target sequence in this assay (P11362 22-822 limits assumed): as above

[14] = Antiangiogenic activity in human HMEC1 cells assessed as inhibition of serum-stimulated tube formation at 10 uM after 8 hrs by matrigel assay relative to control; assay type: functional; conditions: HMEC-1, 8 h
Outline: (§3)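 Matrigel was set in 96-well plates (37 °C, 1 h) and seeded with HMEC-1 at 1 × 10⁵ cells/mL. Cells were cultured 8 h at 37 °C in MCDB131 with 20% FBS containing compound or control. Tubes were counted in five random fields by phase-contrast microscopy. Inhibition = [1 − tubes compound/tubes control] × 100%; mean ± SD, n = 3.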

[15] = Antiangiogenic activity in human HMEC1 cells assessed as inhibition of serum-stimulated tube formation at 5 uM after 8 hrs by matrigel assay relative to control; assay type: functional; conditions: HMEC-1, 8 h; outline: as §3
HMEC-1 [16] = assay: Antiangiogenic activity in human HMEC1 cells assessed as inhibition of serum-stimulated tube formation after 8 hrs by matrigel assay; assay type: functional, cell-based; outline: as §3
[17] = Antimigratory activity against human HMEC1 cells at 10 uM after 6 hrs by transwell Boyden chamber assay relative to control; assay type: functional; conditions: HMEC-1, 6 h
Outline: (§4)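 HMEC-1 suspension (5 × 10⁵ cells/mL) with compound or control was placed in the upper compartment of a transwell Boyden chamber. The lower compartment held MCDB131 with 20% FBS plus the same compound concentration. After 6 h at 37 °C, migrated cells were quantified by absorbance. Inhibition = [1 − (A compound − A blank)/(A control − A blank)] × 100%; mean ± SD, n = 3.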

[18] = Antimigratory activity against human HMEC1 cells at 5 uM after 6 hrs by transwell Boyden chamber assay relative to control; assay type: functional; conditions: HMEC-1, 6 h; outline: as §4
HMEC-1 [19] = assay: Antimigratory activity against human HMEC1 cells after 6 hrs by transwell Boyden chamber assay; assay type: functional, cell-based; outline: as §4
HMEC-1 [20] = assay: Antiangiogenic activity in human HMEC1 cells assessed as growth inhibition at <= 10 uM after 72 hrs by SRB assay; assay type: functional, cell-based
Outline: (§5)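 HMEC-1 cells seeded and cultured overnight, then exposed to graded compound concentrations for 72 h. Cells were fixed with 10% trichloroacetic acid and stained with sulforhodamine B. Dye was dissolved in 10 mM Tris-HCl and read at 515 nm. Inhibition = (1 − A515 treated/A515 control) × 100%.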

[21] = Antiangiogenic activity in human HMEC1 cells assessed as growth inhibition at 40 uM after 72 hrs by SRB assay; assay type: functional; conditions: HMEC-1, 72 h, read-out: GI; outline: as §5
[22] = Antiangiogenic activity in human HMEC1 cells assessed as growth inhibition at 20 uM after 72 hrs by SRB assay; assay type: functional; conditions: HMEC-1, 72 h, read-out: GI; outline: as §5
HMEC-1 [23] = assay: Antiangiogenic activity in human HMEC1 cells assessed as growth inhibition after 72 hrs by SRB assay; assay type: functional, cell-based; outline: as §5
DNA [24] = assay: Binding affinity to calf thymus DNA assessed as intercalation at 10 uM after 1 hr by fluorescence spectrophotometry; assay type: nucleic-acid assay; conditions: Bos taurus
Outline: (§6)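 Fluorescence spectra were recorded at 25 °C. Compound was present at 10 µM with calf thymus DNA at 0–80 µM, in 20 mM Tris-HCl (pH 7.5) containing 1% DMSO.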

DNA [25] = assay: Binding affinity to calf thymus DNA assessed as intercalation after 1 hr by fluorescence spectrophotometric analysis; assay type: nucleic-acid assay; conditions: Bos taurus; outline: as §6

Platelet-derived growth factor receptor alpha, sequence (P16234 whole entry): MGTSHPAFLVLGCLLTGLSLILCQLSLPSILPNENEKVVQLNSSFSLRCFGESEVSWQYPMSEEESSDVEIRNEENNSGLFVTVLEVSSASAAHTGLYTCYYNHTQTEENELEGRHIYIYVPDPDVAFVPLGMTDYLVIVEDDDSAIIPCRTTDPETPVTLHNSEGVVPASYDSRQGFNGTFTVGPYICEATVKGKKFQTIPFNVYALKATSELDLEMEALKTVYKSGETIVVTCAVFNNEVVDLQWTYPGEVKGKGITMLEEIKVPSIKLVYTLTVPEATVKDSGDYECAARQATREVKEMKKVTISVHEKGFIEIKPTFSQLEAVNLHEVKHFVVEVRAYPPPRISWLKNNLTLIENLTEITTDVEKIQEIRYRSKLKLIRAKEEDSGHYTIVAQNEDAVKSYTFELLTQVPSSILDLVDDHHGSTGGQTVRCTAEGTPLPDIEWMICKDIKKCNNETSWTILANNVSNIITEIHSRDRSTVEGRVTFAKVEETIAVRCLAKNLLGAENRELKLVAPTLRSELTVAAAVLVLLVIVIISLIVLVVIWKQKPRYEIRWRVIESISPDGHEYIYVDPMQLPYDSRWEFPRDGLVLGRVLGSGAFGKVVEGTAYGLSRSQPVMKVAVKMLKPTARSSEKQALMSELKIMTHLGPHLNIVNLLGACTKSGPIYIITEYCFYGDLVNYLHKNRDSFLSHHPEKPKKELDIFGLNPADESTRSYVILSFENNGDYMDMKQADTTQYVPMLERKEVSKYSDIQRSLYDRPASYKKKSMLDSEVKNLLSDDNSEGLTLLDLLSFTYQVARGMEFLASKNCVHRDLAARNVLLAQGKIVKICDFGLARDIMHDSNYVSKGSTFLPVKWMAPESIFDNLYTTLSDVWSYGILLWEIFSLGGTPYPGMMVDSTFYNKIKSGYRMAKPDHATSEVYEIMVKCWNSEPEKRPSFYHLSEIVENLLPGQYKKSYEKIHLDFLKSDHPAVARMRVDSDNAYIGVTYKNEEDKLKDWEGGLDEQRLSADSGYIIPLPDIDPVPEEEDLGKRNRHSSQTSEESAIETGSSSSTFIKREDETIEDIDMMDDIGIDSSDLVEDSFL
Platelet-derived growth factor receptor beta, sequence (P09619 whole entry): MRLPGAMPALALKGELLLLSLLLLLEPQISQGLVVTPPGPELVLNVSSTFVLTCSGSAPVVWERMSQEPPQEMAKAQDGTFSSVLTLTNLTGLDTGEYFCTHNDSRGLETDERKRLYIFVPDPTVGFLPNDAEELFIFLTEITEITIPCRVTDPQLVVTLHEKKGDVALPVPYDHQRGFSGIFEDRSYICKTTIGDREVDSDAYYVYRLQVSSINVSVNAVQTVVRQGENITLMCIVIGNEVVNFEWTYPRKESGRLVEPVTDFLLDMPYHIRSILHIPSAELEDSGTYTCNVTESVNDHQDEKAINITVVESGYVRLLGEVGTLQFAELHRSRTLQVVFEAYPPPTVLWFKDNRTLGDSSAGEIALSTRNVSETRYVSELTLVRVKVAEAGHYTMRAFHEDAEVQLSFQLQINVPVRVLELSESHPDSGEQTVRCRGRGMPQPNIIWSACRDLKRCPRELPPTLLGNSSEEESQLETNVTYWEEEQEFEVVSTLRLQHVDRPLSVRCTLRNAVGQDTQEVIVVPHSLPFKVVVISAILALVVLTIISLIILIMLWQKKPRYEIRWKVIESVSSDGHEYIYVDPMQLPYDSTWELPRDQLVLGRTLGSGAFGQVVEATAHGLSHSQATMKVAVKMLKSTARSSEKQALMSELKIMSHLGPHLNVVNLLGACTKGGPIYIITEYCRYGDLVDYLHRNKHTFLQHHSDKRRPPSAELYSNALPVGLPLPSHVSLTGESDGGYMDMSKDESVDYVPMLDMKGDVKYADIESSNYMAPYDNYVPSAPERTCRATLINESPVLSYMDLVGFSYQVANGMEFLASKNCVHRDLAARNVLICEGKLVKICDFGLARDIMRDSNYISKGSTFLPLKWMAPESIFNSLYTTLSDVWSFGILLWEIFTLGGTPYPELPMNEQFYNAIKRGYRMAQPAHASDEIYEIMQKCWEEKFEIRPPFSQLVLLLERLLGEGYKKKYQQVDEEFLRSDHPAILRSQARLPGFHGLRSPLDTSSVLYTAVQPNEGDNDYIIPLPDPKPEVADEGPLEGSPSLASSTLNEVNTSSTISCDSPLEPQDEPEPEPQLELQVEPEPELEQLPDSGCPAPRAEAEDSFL

Row | SMILES | IC50 [1] [µM] | IC50 [2] [µM] | IC50 [3] [µM] | IC50 [4] [µM] | Activity (DNA [5]) | solubility at 24 h [6] [µM] | IC50 [7] [µM] | IC50 [8] [µM] | IC50 (A549) [µM] | IC50 (HL-60) [µM] | IC50 (MDA-MB-231) [µM] | inhibition [9] [%] | Activity (DNA [24]) | further results
1 | CCN1C(=O)c2cccc3c(NCCNCCN(C)C)ccc(c23)C1=O | > 100 | > 100 | > 100 | > 100 | inactive | 46700 (≈ 16600 µg/mL) | > 50 | > 50 | 31.4 | 17 | 24.3 | 86.7 | – | –
2 | CCCCCCN1C(=O)c2cccc3c(NCCNCCN(C)C)ccc(c23)C1=O | > 100 | > 100 | > 100 | > 100 | inactive | 430 (≈ 177 µg/mL) | > 50 | 46 | 9.8 | 1.5 | 6.1 | 94.3 | – | –
3 | CCCCCCCCN1C(=O)c2cccc3c(NCCNCCN(C)C)ccc(c23)C1=O | 18.1 | > 50 | 48.9 | > 100 | inactive | 264 (≈ 116 µg/mL) | > 50 | > 50 | 7.8 | 2.1 | 8.6 | 99.8 | inactive | inhibition [10]: Active; inhibition [11]: Active; inhibition [12]: Active; inhibition [13]: Dose-dependent effect; inhibition at 10 µM [14]: 70%; inhibition at 5 µM [15]: 30%; inhibition (HMEC-1 [16]): Dose-dependent effect; inhibition at 10 µM [17]: 70%; inhibition at 5 µM [18]: 55%; inhibition (HMEC-1 [19]): Dose-dependent effect; growth inhibition (GI) (HMEC-1 [20]): inactive; inhibition of growth at 40 µM [21]: 99%; inhibition of growth at 20 µM [22]: 68%; growth inhibition (GI) (HMEC-1 [23]): Dose-dependent effect
4 | CCCCCCCCCCCCCCCCN1C(=O)c2cccc3c(NCCNCCN(C)C)ccc(c23)C1=O | > 100 | > 50 | > 100 | > 50 | inactive | 16 (≈ 8.81 µg/mL) | > 50 | > 50 | 31.3 | 24.5 | 17.7 | 97.3 | inactive | –
5 | CCCCN1C(=O)c2cccc3c(NCCNCCN(C)C)ccc(c23)C1=O | > 100 | > 100 | > 100 | > 100 | inactive | 15400 (≈ 5890 µg/mL) | > 50 | > 50 | 21.4 | 5.8 | 10.5 | 90.2 | – | –
6 | CN(C)CCNCCNc1ccc2c3c(cccc13)C(=O)N(C)C2=O | > 100 | > 100 | > 100 | > 100 | inactive | 78400 (≈ 26700 µg/mL) | 13.6 | > 50 | 24.5 | 7.8 | 7.9 | 97.1 | inactive | Kb (DNA [25]): 1.3 ×10⁵ /M
7 | CCCCCCCCCCCCN1C(=O)c2cccc3c(NCCNCCN(C)C)ccc(c23)C1=O | 28.8 | > 50 | 27.6 | 26.2 | inactive | 63 (≈ 31.2 µg/mL) | > 50 | > 50 | 19.1 | 1.8 | 6.6 | 96.6 | – | –
8 | CN(C)CCN1C(=O)c2cccc3cc(N)cc(c23)C1=O [AMONAFIDE] | – | – | – | – | – | – | 13.8 | 21.6 | 3.2 | 0.9 | 4.4 | 97.5 | inactive | Kb (DNA [25]): 2.1 ×10⁵ /M

From ChEMBL document CHEMBL2407039 (Eur J Med Chem, 2013)
